The target in data set [1] is Integrin alpha-V/beta-5 (Homo sapiens, UniProt P06756+P18084). Put plainly: Binding affinity for alphaV-beta5 vitronectin receptor. Type of data set: protein-complex assay. In outline:
(§1)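 Competitive radioligand binding to isolated human integrin, αvβ3 or αvβ5, with 3H-SK&F-107260 as the displaced ligand; Ki values are means of two to three separate experiments.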

A short description of data set [2]: Half life period in rat. Format: ADME, organism-based. The following applies: in vivo. The procedure, abridged:
(§2)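 Rats (three per compound) dosed iv and po; plasma concentration–time data analysed non-compartmentally for half-life and clearance; oral bioavailability calculated from dose-normalized iv and po AUC (area under plasma concentration–time curve).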

Data set [3] deals with T1, Integrin alpha-V/beta-3 (Homo sapiens, UniProt P05106+P06756). Put plainly: Binding affinity for alphav/beta 3 vitronectin receptor in HEK cells. Format: cell-based, HEK293. The procedure, abridged:
(§3)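 Cell-based αvβ3 assay: HEK 293 cells transfected with human αvβ3; inhibition of adhesion to purified human vitronectin measured; IC50 values are means of two experiments, each in triplicate, run with an internal standard.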

Data set [4] in a line: Oral bioavailability in rat. Type of data set: ADME, organism-based. As to conditions: in vivo. In outline: as §2
Data set [5] addresses T1, Integrin alpha-V/beta-3. Put plainly: Binding affinity for alphaV-beta3 vitronectin receptor. Type of data set: protein-complex assay. In outline:
as §1

The nature of data set [6]: Plasma clearance in rat. Format: ADME, organism-based. As to conditions: read-out: Clp. The procedure, abridged: as §2
The target of data set [7] is Integrin alpha-IIb/beta-3 (Homo sapiens, UniProt P05106+P08514). Put plainly: Binding affinity for alphaIIb-beta3 vitronectin receptor. Format: protein-complex assay.
In data set [8] the target is T1, Integrin alpha-V/beta-3. The data set can be described thus: Inhibition of HEK 293 cell adhesion to vitronectin by human alphaV-beta3 integrin. Format: cell-based, HEK293. In outline:
as §3

Data set [9] is filed under the species Homo sapiens. Put plainly: Compound was tested for the inhibition of human vascular smooth muscle cell migration. Format: functional.

T1 sequence (P05106 27-788 limits assumed): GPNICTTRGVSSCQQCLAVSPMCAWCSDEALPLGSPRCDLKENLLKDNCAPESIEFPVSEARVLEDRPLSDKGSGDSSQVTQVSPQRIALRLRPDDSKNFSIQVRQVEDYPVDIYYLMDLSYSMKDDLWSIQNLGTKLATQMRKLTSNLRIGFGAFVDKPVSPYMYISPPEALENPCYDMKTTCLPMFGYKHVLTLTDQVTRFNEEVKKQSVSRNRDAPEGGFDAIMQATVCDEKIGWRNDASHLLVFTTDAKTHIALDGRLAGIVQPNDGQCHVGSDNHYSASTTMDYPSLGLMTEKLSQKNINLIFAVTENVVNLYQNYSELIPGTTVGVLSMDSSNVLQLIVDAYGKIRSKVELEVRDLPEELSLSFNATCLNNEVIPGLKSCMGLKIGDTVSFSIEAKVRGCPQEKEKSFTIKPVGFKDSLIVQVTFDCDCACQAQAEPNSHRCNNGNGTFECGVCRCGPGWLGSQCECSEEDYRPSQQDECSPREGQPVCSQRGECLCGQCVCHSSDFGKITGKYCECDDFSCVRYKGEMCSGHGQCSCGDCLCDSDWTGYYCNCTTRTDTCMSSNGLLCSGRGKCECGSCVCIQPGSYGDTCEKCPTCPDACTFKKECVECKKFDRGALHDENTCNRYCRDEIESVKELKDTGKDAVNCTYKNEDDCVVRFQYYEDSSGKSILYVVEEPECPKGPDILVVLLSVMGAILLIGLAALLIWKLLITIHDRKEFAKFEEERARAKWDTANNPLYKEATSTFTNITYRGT
T1 sequence (P06756 31-889 limits assumed): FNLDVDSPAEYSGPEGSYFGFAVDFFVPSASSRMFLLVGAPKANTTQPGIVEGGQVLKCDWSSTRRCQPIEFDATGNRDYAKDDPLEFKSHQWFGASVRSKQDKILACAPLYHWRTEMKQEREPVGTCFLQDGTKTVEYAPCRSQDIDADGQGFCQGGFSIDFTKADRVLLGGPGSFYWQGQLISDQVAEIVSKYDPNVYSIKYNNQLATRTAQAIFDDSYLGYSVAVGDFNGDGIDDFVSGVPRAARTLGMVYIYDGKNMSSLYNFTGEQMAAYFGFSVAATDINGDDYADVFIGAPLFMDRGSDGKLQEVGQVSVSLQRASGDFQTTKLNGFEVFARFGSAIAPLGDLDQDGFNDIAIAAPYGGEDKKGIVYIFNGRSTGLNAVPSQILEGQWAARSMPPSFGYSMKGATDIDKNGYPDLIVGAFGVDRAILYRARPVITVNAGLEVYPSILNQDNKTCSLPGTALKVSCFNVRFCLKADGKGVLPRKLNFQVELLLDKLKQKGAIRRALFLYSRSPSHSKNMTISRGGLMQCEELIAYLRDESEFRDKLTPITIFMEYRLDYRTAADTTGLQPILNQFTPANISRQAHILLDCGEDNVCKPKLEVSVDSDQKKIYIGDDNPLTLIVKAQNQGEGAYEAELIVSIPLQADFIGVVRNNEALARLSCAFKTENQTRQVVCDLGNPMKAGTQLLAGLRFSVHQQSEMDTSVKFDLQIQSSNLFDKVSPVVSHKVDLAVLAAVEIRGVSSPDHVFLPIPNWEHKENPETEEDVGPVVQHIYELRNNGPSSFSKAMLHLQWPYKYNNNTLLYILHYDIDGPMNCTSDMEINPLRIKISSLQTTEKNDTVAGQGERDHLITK
T1 sequence (P06756 891-1048 limits assumed): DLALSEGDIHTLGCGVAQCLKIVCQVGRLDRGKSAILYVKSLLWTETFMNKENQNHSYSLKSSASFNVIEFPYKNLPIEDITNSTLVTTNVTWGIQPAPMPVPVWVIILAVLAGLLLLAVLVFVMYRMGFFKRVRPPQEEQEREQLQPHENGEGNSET
Integrin alpha-V/beta-5, sequence (P06756 31-889 limits assumed): as the sequence (P06756 31-889 limits assumed) above
Integrin alpha-V/beta-5, sequence (P06756 891-1048 limits assumed): as the sequence (P06756 891-1048 limits assumed) above
Integrin alpha-V/beta-5, sequence (P18084 24-799 limits assumed): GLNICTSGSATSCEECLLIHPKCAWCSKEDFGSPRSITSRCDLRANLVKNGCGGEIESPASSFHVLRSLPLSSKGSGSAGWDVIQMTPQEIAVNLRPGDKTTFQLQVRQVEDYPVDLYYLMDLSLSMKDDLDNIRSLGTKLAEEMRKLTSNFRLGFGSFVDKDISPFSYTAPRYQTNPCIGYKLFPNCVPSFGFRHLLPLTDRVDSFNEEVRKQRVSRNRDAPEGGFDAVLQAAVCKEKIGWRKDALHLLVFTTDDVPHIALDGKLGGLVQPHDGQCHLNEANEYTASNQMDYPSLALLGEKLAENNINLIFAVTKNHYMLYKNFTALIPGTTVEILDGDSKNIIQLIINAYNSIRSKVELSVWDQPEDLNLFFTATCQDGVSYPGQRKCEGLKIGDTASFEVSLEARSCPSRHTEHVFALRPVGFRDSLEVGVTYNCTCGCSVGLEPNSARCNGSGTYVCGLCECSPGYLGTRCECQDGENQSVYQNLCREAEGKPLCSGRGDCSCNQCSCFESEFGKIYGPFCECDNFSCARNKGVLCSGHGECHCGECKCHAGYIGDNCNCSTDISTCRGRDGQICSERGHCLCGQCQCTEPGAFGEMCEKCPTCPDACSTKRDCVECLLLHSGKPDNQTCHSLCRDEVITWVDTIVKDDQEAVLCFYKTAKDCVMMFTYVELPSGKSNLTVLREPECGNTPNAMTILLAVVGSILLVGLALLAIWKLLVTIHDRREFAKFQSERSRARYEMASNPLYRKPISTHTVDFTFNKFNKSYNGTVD
Integrin alpha-IIb/beta-3, sequence (P05106 27-788 limits assumed): as the sequence (P05106 27-788 limits assumed) above
Integrin alpha-IIb/beta-3, sequence (P08514 32-887 limits assumed): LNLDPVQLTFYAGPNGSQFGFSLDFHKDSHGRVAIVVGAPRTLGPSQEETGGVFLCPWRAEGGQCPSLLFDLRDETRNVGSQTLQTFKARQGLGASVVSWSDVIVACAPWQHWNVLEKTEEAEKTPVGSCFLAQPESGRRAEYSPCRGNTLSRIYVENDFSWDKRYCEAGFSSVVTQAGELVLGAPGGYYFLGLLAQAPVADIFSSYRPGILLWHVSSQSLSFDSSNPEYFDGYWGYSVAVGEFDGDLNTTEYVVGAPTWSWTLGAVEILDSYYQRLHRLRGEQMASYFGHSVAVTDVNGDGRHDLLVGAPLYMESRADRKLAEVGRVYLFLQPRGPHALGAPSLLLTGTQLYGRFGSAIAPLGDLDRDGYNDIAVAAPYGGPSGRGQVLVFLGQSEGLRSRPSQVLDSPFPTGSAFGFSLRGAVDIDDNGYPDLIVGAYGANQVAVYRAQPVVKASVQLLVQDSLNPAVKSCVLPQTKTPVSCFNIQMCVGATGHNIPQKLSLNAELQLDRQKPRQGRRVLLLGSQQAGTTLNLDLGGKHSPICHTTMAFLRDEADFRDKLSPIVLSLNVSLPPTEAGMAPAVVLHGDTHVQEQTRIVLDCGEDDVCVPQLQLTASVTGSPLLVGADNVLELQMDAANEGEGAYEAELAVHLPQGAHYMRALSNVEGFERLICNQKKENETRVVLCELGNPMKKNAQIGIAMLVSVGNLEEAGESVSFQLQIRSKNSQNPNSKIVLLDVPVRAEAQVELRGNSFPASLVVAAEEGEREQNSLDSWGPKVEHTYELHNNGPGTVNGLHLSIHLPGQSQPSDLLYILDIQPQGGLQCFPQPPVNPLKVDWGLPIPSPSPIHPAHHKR
Integrin alpha-IIb/beta-3, sequence (P08514 891-1039 limits assumed): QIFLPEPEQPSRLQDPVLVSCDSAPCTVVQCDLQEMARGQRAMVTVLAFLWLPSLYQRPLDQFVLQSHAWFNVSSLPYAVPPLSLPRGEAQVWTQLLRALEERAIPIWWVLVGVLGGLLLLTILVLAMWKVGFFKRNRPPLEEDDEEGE

As to `O=C(O)C[C@@H]1Cc2ccc(OCCCNc3ccccn3)cc2Cc2ccccc21`, affinity in data set [1] was put at a Ki of 2.6 nM.
Turning to `O=C(O)C[C@H](Cc1ccc(OCCCNc2ccccn2)cc1)c1ccccc1`, in [2], the half-life came out at 2.4 h. The concentration for half-maximal inhibition (IC50) in data set [3] stood at 470 nM. The bioavailability in [4] stood at 100%. For the same compound, in [5], the affinity corresponds to a Ki of 12 nM. Further, the clearance in data set [6] came to 7.2 mL/min/kg.
For the compound `O=C(O)CC(Cc1ccc(OCCCNc2ccccn2)cc1)c1ccccc1` (centres undefined), the Ki in data set [7] is > 10000 nM; in data set [1] it was 6 nM; in data set [5] it was 32 nM. This compound returned an IC50 in data set [8] of 500 nM.
With `O=C(O)C[C@H](Cc1ccc(OCCc2ccc3c(n2)NCCC3)cc1)c1ccccc1`, the Ki in data set [7] was determined as 36000 nM; in data set [1] it was 2.5 nM; in data set [5], 2.5 nM. The half-life in [2] is 1.58 h. Also, the half-maximal inhibitory concentration (IC50) in [3] amounted to 30 nM; in [9], 26 nM. In addition, the bioavailability in [4] was determined as 100%. In data set [6], the clearance was 6 mL/min/kg.
As to `CNc1cccc(CCOc2ccc(C[C@@H](CC(=O)O)c3ccccc3)cc2)n1`, in [2], the half-life was 5.17 h. In [3], this compound returned an IC50 of 330 nM. In addition, the bioavailability in data set [4] turned out to be 100%. The Ki in [5] was determined as 7 nM. Also, the clearance in data set [6] stood at 4.9 mL/min/kg.
With `O=C(O)C[C@@H](Cc1ccc(OCCCNc2ccccn2)cc1)c1ccccc1`, the affinity in data set [5] corresponds to a Ki of 170 nM.

In general, Ki refers to a measure of affinity in units of concentration, obtained from inhibition or displacement. Lower therefore signals tighter binding. A word on the half-life: it is how long it takes for the measured level to halve. Higher therefore signals slow decline. Usually IC50 stands for the concentration that inhibits the measured activity by half. Read a high IC50 as weaker potency in that assay. By bioavailability is commonly meant the share of a dose that reaches the circulation, judged against a reference dose that is usually intravenous.

The record behind these values is ChEMBL document CHEMBL1136710, “Phenylbutyrates as potent, orally bioavailable vitronectin receptor (integrin alphavbeta3) antagonists” (Bioorg Med Chem Lett, 2003).
